According to ChEMBL document CHEMBL5316289, “Structure-Based Rational Design of Small α-Helical Peptides with Broad-Spectrum Activity against Multidrug-Resistant Pathogens” (J Med Chem, 2023):
Calls of active or inactive are those of the source. The calls are words filed in the database; no cut-off is given here.

What was measured:
Staphylococcus aureus [1] = test: Bactericidal activity against methicillin resistant Staphylococcus aureus ATCC BAA 1556 assessed as inhibition of bacterial growth at 4 times of MIC incubated for 4 hrs by Time kill assay; format: functional
How it was run: (§1)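 Aliquots taken every 30 min for 4 h and plated on agar for viable colony counts. Two independent experiments in triplicate.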

MRC5 = test: Antiproliferative activity human MRC5 cells assessed as reduction in cell viability at 50 ug/ml incubated for 24 hrs by MTS assay; format: functional; details: dose 50 µg/ml
How it was run: (§2)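 Cells seeded at 10,000 per well 24 h before treatment. Media: MRC-5 and HEK293 in DMEM with 10% FBS; HepaRG in William's E with GlutaMAX; HEKa in Dermal Cell Basal medium plus keratinocyte growth kit. Peptide at 10–250 μg/mL in triplicate for 24 h, 37 °C, 5% CO2. MTS added for 2 h, then A490 read. Survival is blank-corrected OD as % of untreated control.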

Cell membrane = test: Disruption of cell membrane in Escherichia coli ATCC BAA-2452 assessed as increase in PI fluorescence intensity measured after 1 hrs by PI staining based flow cytometric analysis
How it was run: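 Mid-log E. coli ATCC BAA-2452 grown in Mueller Hinton broth, washed thrice and resuspended at 10^7 CFU/mL in 10 mM Tris pH 7.4. […] Controls: PBS (negative) and 10% Triton X-100 (positive). Triplicate; two-tailed unpaired t-test.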

[2] = Antiproliferative activity human HEKa cells assessed as reduction in cell viability at 250 ug/ml incubated for 24 hrs by MTS assay; format: functional; details: dose 250 µg/ml; how it was run: as §2
HepaRG [3] = test: Antiproliferative activity human HepaRG cells assessed as reduction in cell viability at 50 ug/ml incubated for 24 hrs by MTS assay; format: functional; details: dose 50 µg/ml; how it was run: as §2
Escherichia coli [4] = test: Antibacterial activity against Escherichia coli ATCC 25922 assessed as fold increase in MIC incubated for 24 hrs in presence of Ca2+ ions by CLSI based broth microdilution method; format: functional
How it was run: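 E. coli MICs by CLSI broth microdilution in cation-adjusted Mueller Hinton broth. […] Inoculum was 10^6 CFU/mL with 2-fold serial peptide dilutions, incubated 24 h at 37 °C. MIC is the lowest concentration inhibiting growth. Three independent assays, each in triplicate.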

Staphylococcus aureus [5] = test: Antibacterial activity against methicillin resistant Staphylococcus aureus ATCC BAA 1556 assessed as fold increase in MIC incubated for 24 hrs in presence of Na+ ions by CLSI based broth microdilution method; format: functional
How it was run: (§3)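 CLSI broth microdilution. Overnight cultures diluted in cation-adjusted Mueller Hinton broth to 10^6 CFU/mL, mixed 1:1 with 2-fold serial peptide dilutions, 24 h at 37 °C. […] MIC is the lowest concentration inhibiting growth. Three independent assays in triplicate.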

Staphylococcus aureus [6] = test: Antibacterial activity against methicillin resistant Staphylococcus aureus ATCC BAA 1556 assessed as fold increase in MIC incubated for 24 hrs in presence of Mg2+ ions by CLSI based broth microdilution method; format: functional; how it was run: as §3
HepaRG [7] = test: Antiproliferative activity human HepaRG cells assessed as reduction in cell viability at 250 ug/ml incubated for 24 hrs by MTS assay; format: functional; details: dose 250 µg/ml; how it was run: as §2
[8] = Antiproliferative activity human HEKa cells assessed as reduction in cell viability at 50 ug/ml incubated for 24 hrs by MTS assay; format: functional; details: dose 50 µg/ml; how it was run: as §2
Staphylococcus aureus [9] = test: Antibacterial activity against methicillin resistant Staphylococcus aureus ATCC BAA 1556 assessed as fold increase in MIC incubated for 24 hrs in presence of Ca2+ ions by CLSI based broth microdilution method; format: functional; how it was run: as §3
Escherichia coli [10] = test: Induction of membrane morphological changes in Escherichia coli ATCC BAA-2452 assessed as cellular debris formation at 4 times of MIC measured after 1 hrs by FE-SEM analysis; format: functional, organism-based
How it was run: (§4)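 E. coli ATCC BAA-2452 grown to exponential phase in MHB at 37 °C with shaking, then diluted to 2 × 10^6 CFU/mL. […] Cells were PBS-washed and fixed 3 h in 4% glutaraldehyde in 0.2 M cacodylate. Then ethanol-dehydrated, HMDS-dried, Au/Pd-coated and imaged by FE-SEM. Untreated control.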

Staphylococcus aureus [11] = test: Induction of membrane morphological changes in methicillin resistant Staphylococcus aureus ATCC BAA 1556 assessed as cell surface wrinkling at 4 times of MIC measured after 1 hrs by FE-SEM analysis; format: functional, organism-based
How it was run: (§5)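 Methods give 30 min; legend gives 1 h. Washed, fixed in 4% glutaraldehyde in 0.2 M Na-cacodylate for 3 h, dehydrated through graded ethanol, dried with HMDS, Au/Pd-coated (~20 nm) and imaged by SEM. Untreated cells as control.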

Escherichia coli [12] = test: Induction of membrane morphological changes in Escherichia coli ATCC BAA-2452 assessed as cell surface blebs formation at 4 times of MIC measured after 1 hrs by FE-SEM analysis; format: functional, organism-based; how it was run: as §4
Staphylococcus aureus [13] = test: Induction of membrane morphological changes in methicillin resistant Staphylococcus aureus ATCC BAA 1556 assessed as cellular debris formation at 4 times of MIC measured after 1 hrs by FE-SEM analysis; format: functional, organism-based; how it was run: as §5
Escherichia coli [14] = test: Bactericidal activity against […] Escherichia coli ATCC BAA 2452 assessed as inhibition of bacterial growth at 4 times of MIC incubated for 4 hrs by Time kill assay; format: functional; how it was run: as §1
Staphylococcus aureus [15] = test: Induction of membrane morphological changes in methicillin resistant Staphylococcus aureus ATCC BAA 1556 assessed as cell surface roughening at 4 times of MIC measured after 1 hrs by FE-SEM analysis; format: functional, organism-based; how it was run: as §5

| Substance | inhibition (INH) (Staphylococcus aureus [1]) [%] | Activity (MRC5) [%] | Activity (Cell membrane) | Activity [2] [%] | Activity (HepaRG [3]) [%] | fold change (FC) (Escherichia coli [4]) | fold change (FC) (Staphylococcus aureus [5]) | fold change (FC) (Staphylococcus aureus [6]) | Activity (HepaRG [7]) [%] | Activity [8] [%] | fold change (FC) (Staphylococcus aureus [9]) | Activity (Escherichia coli [10]) | Activity (Staphylococcus aureus [11]) | Activity (Escherichia coli [12]) | Activity (Staphylococcus aureus [13]) | inhibition (INH) (Escherichia coli [14]) [%] | Activity (Staphylococcus aureus [15]) |
| --- | --- | --- | --- | --- | --- | --- | --- | --- | --- | --- | --- | --- | --- | --- | --- | --- | --- |
| H-RWLRRWLRWWRR-NH2 | 100 | <60 | Dose-Dependent Effect | <30 | <60 | 2 | 2 | 2 | <30 | <60 | 2 | – | – | – | – | – | – |
| H-KWLKKWLKWWKK-NH2 | 100 | >75 | Dose-Dependent Effect | – | >75 | 2 | 2 | 2 | >60 | >75 | 2 | Active | Active | Active | Active | 70 | Active |
